Screening data deposited in PubChem BioAssay by The Scripps Research Institute Molecular Screening Center.
M5 antag: CHRM5 antagonism in calcium assay; CHO-hM5 cells, Fluo-8 calcium fluorescence, ACh EC80; hit rate 0.59% among 360,000; inhibition, % at 3 µM;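 active = inhibition above a per-plate cutoff, the mean of that plate's test compounds plus 3 SD, cut at about 27% in these data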
CHRM5 agonist: agonists of human muscarinic M5 receptor (CHRM5). P08912. CHO-K1 hM5 cells, Fluo-8 calcium fluorescence; 0% DMSO wells, 100% maximal acetylcholine response. hit rate 0.19% among 360,000. activation, % at 3 µM. AID 624037;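 active = activation above the run's mean over test compounds plus 3 SD, cut at about 23% in these data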;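 note: signal is peak over basal fluorescence ratio across the kinetic read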
CHRM1 antagonist: blocks human M1 muscarinic receptor. inhibition, % at 3 µM. P11229. CHO-K1 hM1, Fluo-8 calcium fluorescence, ACh EC80 antagonist. hit rate 1.3% among 360,000;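 active = percent inhibition above its own plate's cutoff, namely the mean of that plate's compound wells plus 3 SD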;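 note: peak over basal fluorescence ratio during 140 s after agonist addition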
Target sequence (P11229 whole entry, looked up): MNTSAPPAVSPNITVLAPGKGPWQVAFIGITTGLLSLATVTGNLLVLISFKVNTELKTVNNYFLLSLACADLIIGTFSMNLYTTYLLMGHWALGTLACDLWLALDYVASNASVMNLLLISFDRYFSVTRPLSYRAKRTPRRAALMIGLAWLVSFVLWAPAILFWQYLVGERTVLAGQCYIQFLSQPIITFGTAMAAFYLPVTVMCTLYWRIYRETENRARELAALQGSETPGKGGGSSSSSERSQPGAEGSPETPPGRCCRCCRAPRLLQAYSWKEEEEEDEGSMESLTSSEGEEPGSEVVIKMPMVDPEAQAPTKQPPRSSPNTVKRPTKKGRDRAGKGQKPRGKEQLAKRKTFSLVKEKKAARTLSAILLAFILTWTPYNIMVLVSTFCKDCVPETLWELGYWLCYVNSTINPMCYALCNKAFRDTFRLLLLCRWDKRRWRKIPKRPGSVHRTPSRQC
M5 PAM: positive allosteric modulators of human muscarinic M5 receptor; activation, % at 3 µM; CHO-K1 hM5, Fluo-8 calcium, ACh EC20 PAM; 0% = ACh EC20, 100% = ACh EC100; P08912; hit rate 0.3% among 360,000;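 active = activation above the run cutoff, the mean activation of all test compounds plus 3 SD, cut at about 18% in these data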
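System – CHO-K1 hM5 cells · Compound – 3 µM, single dose · Incubation – compound preincubation 140 s before EC20 acetylcholine addition · Technique – Fluo-8 calcium fluorescence · Measure – Max/basal fluorescence ratio as % of EC20–EC100 ACh window · Benchmarks – low control EC20 acetylcholine (0%), high control EC100 acetylcholine (100%) · Replication – singlicate, one well per test compound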
CHRM1 agonist: activates human CHRM1 receptor; hit rate 0.33% among 360,000; P11229; CHO-K1 hM1, Fluo-8 calcium fluorescence, agonist mode; 0% DMSO, 100% acetylcholine EC100; activation, % at 3 µM;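 active = activation above the run's mean compound activation plus 3 SD, cut at about 16% in these data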;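 note: peak over basal fluorescence ratio within a 140 s kinetic read after compound addition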
CHRM1 PAM: positive allosteric modulators of human M1 muscarinic receptor. CHO-K1 hM1, Fluo-8 calcium fluorescence, ACh EC20; 0% = ACh EC20, 100% = maximal ACh. activation, % at 3 µM. hit rate 0.088% among 360,000; in the data active = activation above about 19%, passing the limit was not always enough
Numbers stand for hits; - = inactive; . = no result given. Shown are actives, neighbours in structure and some others; about 2% of the full set was active somewhere.

SMILES | M5 antag | CHRM5 agonist | CHRM1 antagonist | M5 PAM | CHRM1 agonist | CHRM1 PAM
Cc1nn(C)c(C)c1CN(Cc1nc(CCC(C)C)no1)C(C)C | 32 | - | - | - | - | -
CCc1nc2ccc(C(=O)NCCc3ccccn3)cn2c1N(C)Cc1cccs1 | - | - | - | - | - | -
CCCCN(CCCNC(=O)Cn1nc(CC)n2c(cc3sc(C)cc32)c1=O)Cc1ccccc1 | - | - | - | - | - | -
NC(=O)CCCn1c(C(=O)c2cc(Cl)c(N)c(Cl)c2)c2ccc(C(F)(F)F)cc2[n+]1[O-] | - | - | - | - | - | -
O=C1CC(N2CCN(S(=O)(=O)c3ccccc3F)CC2)C(=O)N1c1ccc(F)cc1F (stereo not given) | - | - | - | - | - | -
Cc1nn(C)c(C)c1N1C(=O)c2cccc3c(N)ccc(c23)C1=O | 27.9 | 37.5 | 35.1 | - | 90.0 | -
COC(=O)CCC(=O)N(C)CC1CCCN(CCc2cccc(C(F)(F)F)c2)C1 (stereo not given) | - | - | 44.1 | - | - | -
Cc1cccc(C)c1NC(=O)C(c1ccc(C#N)cc1)n1c(=O)c(-c2cc3ccccc3[nH]2)nc2ccccc21 (stereo not given) | - | - | . | - | . | .
COc1ccc([C@@H]2C[C@H]3CN(c4ccccc4)C(=O)[C@]34CCCN24)c(OC)c1OC | - | - | - | - | - | -
CC(=O)c1cn(CCOc2ccccc2C)c2ccccc12 | 28.9 | - | 33.3 | - | - | -
O=C1CCC/C(=N\NC(=O)c2ccc(CSc3cccc4cccnc34)cc2)C1 | - | - | - | - | 20 | -
C[N+]1(CC2COC3(CCCCC3)O2)CCCCC1 (stereo not given) | - | - | - | - | - | -
COc1cc2c(cc1OC)C(=O)N1[C@H]3c4ccccc4OC[C@@H]3[C@H](c3ccccc3)[C@]1(C)C(=O)N2 | - | - | - | - | - | -
CCCCNC(=O)c1nc(-c2cc3ccccc3[nH]2)oc1-c1cccc(C(F)(F)F)c1 | - | - | . | - | . | .
CCc1ccc(OCCCCN(C)Cc2ccccc2)cc1 | - | - | 33 | - | - | -
COc1ccccc1N=C1NC(=O)/C(=C/c2ccc(N(C)C)cc2)S1 | 36.0 | 51.4 | - | - | 22.2 | -
O=S(=O)(c1ccccc1)N1CCN(c2nc(-c3cccnc3)nc3ccccc23)CC1 | - | - | - | - | - | -
CC(=O)c1c(C)[nH]c(C(=O)Nc2cccc(C#N)c2)c1C | - | - | - | - | - | -
O=C(Nc1ccc(S(=O)(=O)N2CCCc3ccccc32)cc1)C1CCCO1 (stereo not given) | - | - | 40 | - | - | -
COc1cccc(CN(C)C(=O)C2CCCN(C(=O)c3ccc(Cl)cc3)C2)c1 (stereo not given) | - | - | - | - | - | -
CC(C)CNC(=O)c1cccc2c(-c3cccc(C(N)=O)c3)coc12 | - | - | - | - | - | -
COc1ccc(NC(=S)NCCc2ccc(S(N)(=O)=O)cc2)c(OC)c1 | 27 | - | - | - | - | -
CC(=O)N1CCOc2ccc(S(=O)(=O)NC[C@H]3O[C@@H](n4ccc(N)nc4=O)[C@H](O)[C@@H]3O)cc21 | - | - | - | - | - | -
CC(=O)c1sc(NC(=O)C2(F)C(F)(F)C(F)(F)C(F)(F)C(F)(F)C2(F)F)nc1C | 29 | - | - | - | - | -
COc1ccc(-c2ccc(CN3C(C(C)C)C(=O)N(Cc4cn(CC5CCCCC5)nn4)CCS3(=O)=O)cc2)cc1 (stereo not given) | - | - | - | - | - | -
SMILES | M5 antag | CHRM5 agonist | CHRM1 antagonist | M5 PAM | CHRM1 agonist | CHRM1 PAM
CN(C)C(C)(C)C#CCCCCC#CC(C)(C)N(C)C | - | - | - | - | - | -
CN=C1NC(C)(C)C2CCC(C)(CC2)S1 | - | - | 39 | - | - | -
O=C(CNC(=O)c1nc[nH]c1C(=O)NCc1ccccc1)OCc1ccccc1 | - | - | 38 | - | - | -
CCc1nn(CC(=O)NCCCN2CCN(CC)CC2)c(=O)c2cc3occc3n12 | - | - | - | - | - | 24.0
COc1ccccc1Cc1c(C2CCCCC2)nc2c3ccccc3ccn12 | - | - | . | 18.3 | . | .
C[C@@]12C(=O)Nc3cc(F)c(F)cc3C(=O)N1[C@H]1c3ccccc3OC[C@@H]1[C@@H]2c1ccccc1 | - | - | 78.9 | - | - | -
CC1(Oc2cccc(F)c2)CCN(Cc2csc3ccccc23)C1 (stereo not given) | - | - | - | - | - | -
N#Cc1cccc(NC(=O)CSc2ccc3c4c(cccc24)C(=O)c2ccccc2-3)c1 | 33 | - | 32 | - | 44 | -
O=C(NCC1CCN(Cc2ccc(Cl)cc2)CC1)C1CCCN(c2ncnc3c2nc2n3CCCCC2)C1 (stereo not given) | - | - | 103 | - | - | -
O=C1NC(Cc2ccccc2)c2nc3ccc(Cl)cc3c(=O)n2-c2ncccc21 (stereo not given) | - | - | - | - | - | -
COc1cc(/C=C2/SC(=Nc3ccc(O)cc3)NC2=O)cc(OC)c1O | - | - | - | - | - | -
Cc1cc(C)c2c(CN(Cc3ccccc3)Cc3ccccc3)cc(=O)oc2c1 | - | - | - | - | - | -
CCOC(=O)C1CCC(CNCc2ccc(Cl)cc2)CC1 (stereo not given) | - | - | 45 | - | - | -
Cc1cccc(NC(=O)COc2ccc(Br)cc2)n1 | - | - | - | 33.5 | - | -
O=S(=O)(c1ccc(N2CCCCCC2)nc1)N1CCCC1 | - | - | 70 | - | - | -
O=C1C(=O)N(CCCc2ccccc2)c2ccccc21 | - | 25.7 | - | - | 18.3 | -
COc1ccc(Br)c(Cn2c(C)c(C(=O)NCc3ccc4c(c3)OCCO4)sc2=O)c1 | - | - | - | - | - | -
COc1cc(Cl)ccc1OC1(C)CCN(Cc2ccc(-c3ccccn3)cc2)C1 (stereo not given) | - | - | - | - | - | -
CCc1ccc(NC(=O)C2CCN(S(=O)(=O)c3cccs3)CC2)cc1 | - | - | - | - | - | -
COc1cc(/C=C2\SC(N)=NC2=O)cc(Br)c1O | - | 24 | - | - | - | -
CC(C)(C)OC(=O)NCCCCCc1nnc(SCC(=O)Nc2cccc(Cl)c2)o1 | - | - | 36 | - | - | -
O=C1C(Cl)=C(Nc2ccc3cn[nH]c3c2)C(=O)c2ccccc21 | 28 | - | - | - | - | -
O=C(Nc1ccc2c(c1)N(Cc1ccccc1)C(=O)c1ccccc1S2)NC1CC1 | - | - | - | - | - | -
O=C(Nc1cccc(Cl)c1)Nc1nc(-c2ccc(Cl)cc2)cs1 | - | - | 30 | - | - | -
CCc1nc2ccc(C(=O)NCCOc3ccc(OC)cc3)cn2c1N(C)CCCc1ccccc1 | - | - | 35 | - | - | -
CCc1cc(CNC(=O)C2CCC(=O)N(CCc3ccc(OC)cc3)C2)on1 (stereo not given) | 28 | - | - | - | - | -
CCCC(=O)Nc1ccc(-c2csc(NNC(C)=O)n2)cc1 | - | - | - | 21 | - | -
